From ChEMBL document CHEMBL4706586, “Structure-activity relationships for a series of (Bis(4-fluorophenyl)methyl)sulfinylethyl-aminopiperidines and -piperidine amines at the dopamine transporter: Bioisosteric replacement of the piperazine improves metabolic stability” (Eur J Med Chem, 2020)

Assays:
[1] = biological target: Sodium-dependent dopamine transporter (Rattus norvegicus, UniProt P23977); assay: Displacement of [3H]WIN35428 from DAT in Sprague-Dawley rat striatal membranes incubated for 120 mins by microbeta scintillation counting method; format: cell membranes, Striatum, Membrane
Rattus norvegicus = organism: Rattus norvegicus; assay: Selectivity ratio of Ki for SERT in Sprague-Dawley rat midbrain membranes to Ki for DAT in Sprague-Dawley rat striatum membranes
[2] = Selectivity ratio of Ki for sigma 1 receptor in guinea pig brain cortex membranes to Ki for DAT in Sprague-Dawley rat striatum membranes; format: cell membranes
[3] = biological target: Sodium-dependent serotonin transporter (Rattus norvegicus, UniProt P31652); assay: Displacement of [3H]citalopram from SERT in Sprague-Dawley rat midbrain membranes incubated for 60 mins by microbeta scintillation counting method; format: cell membranes, Membrane
[4] = biological target: Sigma non-opioid intracellular receptor 1 (Cavia porcellus, UniProt Q60492); assay: Displacement of [3H](+)-pentazocine from sigma 1 receptor in guinea pig brain cortex membranes after 120 mins by scintillation counting analysis; format: cell membranes, Membrane
Summary of the method: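 Male guinea pig cortex membranes in 10 mM Tris-HCl/0.32 M sucrose pH 7.4, 5.0 mg/well original wet weight; [3H](+)-pentazocine 3 nM final; inhibitor serial dilutions in 30% DMSO vehicle, triplicate; 120 min at RT; nonspecific with 10 μM PRE084 or (+)-pentazocine.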

[5] = Metabolic stability in rat liver microsomes assessed as compound remaining at 10 uM in presence of NADPH regenerating system by LC-MS/MS analysis; format: ADME, Microsome
[6] = Metabolic stability in rat liver microsomes assessed as compound remaining at 10 uM incubated for 60 mins in presence of NADPH regenerating system by LC-MS/MS analysis; format: ADME, Microsome; settings: 1 h
D(3) dopamine receptor = D(3) dopamine receptor (Homo sapiens, UniProt P35462); assay: Displacement of [3H]-N-methylspiperone from human D3 receptor expressed in HEK293 cell membranes measured after 60 mins by microbeta scintillation counting method; set-up: species or system Membrane
Summary of the method: (§1)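 Membranes from HEK293 cells stably expressing human D2LR, D3R or D4.4R; 20 μg/well protein (D2LR, D3R) or 30 μg/well (D4.4R); [3H]-N-methylspiperone 0.4 nM final; half-log dilutions in 30% DMSO, triplicate; 60 min RT; nonspecific 10 μM (+)-butaclamol.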

D(4) dopamine receptor = biological target: T1, D(4) dopamine receptor (Homo sapiens, UniProt P21917); assay: Displacement of [3H]-N-methylspiperone from human D4.4 receptor expressed in HEK293 cell membranes measured after 60 mins by microbeta scintillation counting method; set-up: species or system Membrane; summary of the method: as §1
T1 sequence (P21917 whole entry): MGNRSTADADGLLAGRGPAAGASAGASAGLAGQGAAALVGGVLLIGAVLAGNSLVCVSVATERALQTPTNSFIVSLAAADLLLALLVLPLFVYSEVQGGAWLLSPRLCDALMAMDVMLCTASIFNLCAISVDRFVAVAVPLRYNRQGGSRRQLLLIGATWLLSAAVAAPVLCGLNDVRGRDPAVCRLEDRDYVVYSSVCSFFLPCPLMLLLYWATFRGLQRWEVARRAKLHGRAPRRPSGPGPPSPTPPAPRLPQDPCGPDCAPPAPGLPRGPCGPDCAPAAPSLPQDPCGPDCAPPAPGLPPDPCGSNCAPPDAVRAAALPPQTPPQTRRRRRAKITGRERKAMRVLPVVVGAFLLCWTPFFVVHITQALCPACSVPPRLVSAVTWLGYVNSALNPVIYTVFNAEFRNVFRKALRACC

D(2) dopamine receptor = D(2) dopamine receptor (Homo sapiens, UniProt P14416); assay: Displacement of [3H]-N-methylspiperone from human D2L receptor expressed in HEK293 cell membranes measured after 60 mins by microbeta scintillation counting method; set-up: species or system Membrane; summary of the method: as §1
D(2) dopamine receptor, sequence (P14416 whole entry): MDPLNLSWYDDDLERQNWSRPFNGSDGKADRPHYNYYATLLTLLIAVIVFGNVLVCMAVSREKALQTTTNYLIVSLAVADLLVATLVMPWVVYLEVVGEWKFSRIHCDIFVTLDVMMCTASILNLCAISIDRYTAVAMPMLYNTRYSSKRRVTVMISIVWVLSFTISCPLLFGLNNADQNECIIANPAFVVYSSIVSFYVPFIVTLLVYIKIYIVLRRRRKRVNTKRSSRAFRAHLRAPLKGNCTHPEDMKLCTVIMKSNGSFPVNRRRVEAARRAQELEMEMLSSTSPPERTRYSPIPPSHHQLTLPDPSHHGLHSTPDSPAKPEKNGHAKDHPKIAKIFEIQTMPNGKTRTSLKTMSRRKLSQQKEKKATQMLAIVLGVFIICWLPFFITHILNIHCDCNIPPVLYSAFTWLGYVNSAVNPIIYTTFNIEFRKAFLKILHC

D(3) dopamine receptor, sequence (P35462 whole entry): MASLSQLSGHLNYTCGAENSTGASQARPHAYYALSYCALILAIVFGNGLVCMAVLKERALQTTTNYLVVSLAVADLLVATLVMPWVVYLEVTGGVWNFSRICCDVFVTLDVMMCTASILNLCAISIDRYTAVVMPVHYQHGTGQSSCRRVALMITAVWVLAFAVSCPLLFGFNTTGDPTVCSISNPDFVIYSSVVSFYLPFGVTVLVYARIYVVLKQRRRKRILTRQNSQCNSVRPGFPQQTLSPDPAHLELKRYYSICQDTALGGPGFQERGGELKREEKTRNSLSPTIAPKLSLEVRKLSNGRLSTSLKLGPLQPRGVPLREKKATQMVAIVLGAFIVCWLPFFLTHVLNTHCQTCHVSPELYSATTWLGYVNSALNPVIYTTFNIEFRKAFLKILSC
Sigma non-opioid intracellular receptor 1, sequence (Q60492 whole entry): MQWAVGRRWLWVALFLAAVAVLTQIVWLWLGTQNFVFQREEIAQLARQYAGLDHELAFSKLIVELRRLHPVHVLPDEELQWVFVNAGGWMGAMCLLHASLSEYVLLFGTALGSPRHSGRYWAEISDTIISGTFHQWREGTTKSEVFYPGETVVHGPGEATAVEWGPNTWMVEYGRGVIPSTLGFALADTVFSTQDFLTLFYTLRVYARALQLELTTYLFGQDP
Sodium-dependent dopamine transporter, sequence (P23977 whole entry): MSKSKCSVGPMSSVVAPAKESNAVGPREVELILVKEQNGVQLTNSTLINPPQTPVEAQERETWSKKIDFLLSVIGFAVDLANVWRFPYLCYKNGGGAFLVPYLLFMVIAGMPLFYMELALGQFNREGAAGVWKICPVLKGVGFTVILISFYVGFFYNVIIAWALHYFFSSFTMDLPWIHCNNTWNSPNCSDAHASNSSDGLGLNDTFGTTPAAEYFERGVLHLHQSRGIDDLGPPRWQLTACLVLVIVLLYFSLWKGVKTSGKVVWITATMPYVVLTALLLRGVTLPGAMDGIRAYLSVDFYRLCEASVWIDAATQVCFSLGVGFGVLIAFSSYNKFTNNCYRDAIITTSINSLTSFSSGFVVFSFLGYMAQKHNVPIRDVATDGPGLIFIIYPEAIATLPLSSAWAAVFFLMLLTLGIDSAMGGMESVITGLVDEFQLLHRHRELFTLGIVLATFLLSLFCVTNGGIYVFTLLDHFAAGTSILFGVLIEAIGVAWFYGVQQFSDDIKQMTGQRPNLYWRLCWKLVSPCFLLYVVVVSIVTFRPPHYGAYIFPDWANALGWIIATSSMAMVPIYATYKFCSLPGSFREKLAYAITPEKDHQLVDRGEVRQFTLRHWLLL
Sodium-dependent serotonin transporter, sequence (P31652 whole entry): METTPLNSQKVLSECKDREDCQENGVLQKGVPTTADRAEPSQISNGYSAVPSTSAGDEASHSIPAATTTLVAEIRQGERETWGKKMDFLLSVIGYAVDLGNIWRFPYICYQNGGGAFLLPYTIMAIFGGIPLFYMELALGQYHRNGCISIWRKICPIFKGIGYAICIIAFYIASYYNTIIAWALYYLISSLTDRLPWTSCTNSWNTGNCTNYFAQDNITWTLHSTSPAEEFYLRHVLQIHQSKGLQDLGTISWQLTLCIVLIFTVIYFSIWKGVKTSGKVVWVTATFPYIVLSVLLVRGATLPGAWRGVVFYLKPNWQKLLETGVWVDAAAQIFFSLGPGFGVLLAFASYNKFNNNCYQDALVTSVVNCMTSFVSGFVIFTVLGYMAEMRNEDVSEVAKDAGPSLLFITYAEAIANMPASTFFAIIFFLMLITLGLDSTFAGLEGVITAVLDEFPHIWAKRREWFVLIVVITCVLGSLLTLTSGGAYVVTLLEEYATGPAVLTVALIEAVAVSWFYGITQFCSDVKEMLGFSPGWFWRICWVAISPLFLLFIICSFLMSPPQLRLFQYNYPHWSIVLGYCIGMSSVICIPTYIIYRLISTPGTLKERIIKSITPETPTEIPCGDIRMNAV

NC(=O)C[S+]([O-])C(c1ccc(F)cc1)c1ccc(F)cc1 (racemic)
Ki [1]: 4090 nM
Ratio Ki (Rattus norvegicus): 11.9
Ratio Ki [2]: > 24
Ki [3]: 48700 nM
Ki [4]: > 100000 nM

O=C(c1cc2ccccc2[nH]1)N1CCC(NCCSC(c2ccc(F)cc2)c2ccc(F)cc2)CC1
Ki [1]: 177 nM
Ki [4]: 1130 nM

OC(CNC1CCN(CCSC(c2ccc(F)cc2)c2ccc(F)cc2)CC1)Cc1ccccc1 (stereo not given)
Stabilty [5]: 100%
Stabilty [6]: 69%
Ki (D(3) dopamine receptor): 701 nM
Ratio Ki (Rattus norvegicus): 1.4
Ratio Ki [2]: 1.84
Ki (D(4) dopamine receptor): 2670 nM
Ki [4]: 88 nM
Ki (D(2) dopamine receptor): 2270 nM

CC(C)(C)C(=O)N1CCC(NCC[S+]([O-])C(c2ccc(F)cc2)c2ccc(F)cc2)CC1 (stereo not given)
Ratio Ki (Rattus norvegicus): 3.14
Ratio Ki [2]: 1.1
Ki [4]: 11200 nM

NC(=O)C[S@@+]([O-])C(c1ccc(F)cc1)c1ccc(F)cc1
Ki [1]: 4830 nM
Ratio Ki (Rattus norvegicus): 8.05
Ratio Ki [2]: > 21
Ki [3]: 38900 nM
Ki [4]: > 100000 nM

CN(CCSC(c1ccc(F)cc1)c1ccc(F)cc1)C1CCN(C(=O)c2ccc(F)cc2)CC1
Ki [1]: 190 nM
Ratio Ki (Rattus norvegicus): 12.8
Ratio Ki [2]: 0.04
Ki [3]: 2440 nM
Ki [4]: 7.11 nM

O=C(c1ccccc1F)N1CCC(NCC[S+]([O-])C(c2ccc(F)cc2)c2ccc(F)cc2)CC1 (stereo not given)
Ki [1]: 604 nM
Ratio Ki (Rattus norvegicus): 23.5
Ratio Ki [2]: 2.16
Ki [3]: 14200 nM
Ki [4]: 1310 nM

O=C(c1ccccc1)N1CCC(NCC[S+]([O-])C(c2ccc(F)cc2)c2ccc(F)cc2)CC1 (stereo not given)
Ki [4]: 585 nM

CN(CCSC(c1ccc(F)cc1)c1ccc(F)cc1)C1CCN(C(=O)c2ccccc2F)CC1
Ki [1]: 222 nM
Ratio Ki (Rattus norvegicus): 4.47
Ratio Ki [2]: 0.03
Ki [3]: 992 nM
Ki [4]: 5.87 nM

O=C(C1CC1)N1CCC(NCCSC(c2ccc(F)cc2)c2ccc(F)cc2)CC1
Ratio Ki (Rattus norvegicus): 5.67
Ratio Ki [2]: 0.26
Ki [4]: 46.4 nM

CC(O)CN1CCN(CCSC(c2ccc(F)cc2)c2ccc(F)cc2)CC1 (stereo not given)
Ki [1]: 37.8 nM
Ki [3]: 6800 nM
Ki [4]: 2.24 nM

Fc1ccc(C(SCCN2CCC(NCc3ccc(Cl)cc3)CC2)c2ccc(F)cc2)cc1
Ratio Ki (Rattus norvegicus): 4.59
Ratio Ki [2]: 0.72
Ki [4]: 62.4 nM

CC(C)N(CCSC(c1ccc(F)cc1)c1ccc(F)cc1)C1CCN(C(=O)c2ccccc2F)CC1
Ki [1]: 1530 nM
Ratio Ki (Rattus norvegicus): 10.7
Ratio Ki [2]: 0.08
Ki [3]: 16300 nM
Ki [4]: 126 nM

CC(C)(C)C(=O)N1CCC(NCCSC(c2ccc(F)cc2)c2ccc(F)cc2)CC1
Ki (D(3) dopamine receptor): 3420 nM
Ki (D(4) dopamine receptor): 11900 nM
Ki [4]: 163 nM
Ki (D(2) dopamine receptor): 6070 nM

NC(=O)C[S@+]([O-])C(c1ccc(F)cc1)c1ccc(F)cc1
Ki [1]: 2970 nM
Ratio Ki (Rattus norvegicus): 5.05
Ratio Ki [2]: > 34
Ki [3]: 15000 nM
Ki [4]: > 100000 nM

O=C(c1ccc(F)cc1F)N1CCC(NCC[S+]([O-])C(c2ccc(F)cc2)c2ccc(F)cc2)CC1 (stereo not given)
Ki [1]: 564 nM
Ratio Ki (Rattus norvegicus): 8.17
Ratio Ki [2]: 0.3
Ki [3]: 4610 nM
Ki [4]: 171 nM

CC(C)(C)CN1CCC(NCC[S+]([O-])C(c2ccc(F)cc2)c2ccc(F)cc2)CC1 (stereo not given)
Ratio Ki (Rattus norvegicus): 16.2
Ratio Ki [2]: 1.26
Ki [4]: 542 nM

CC(C)(C)CN1CCC(NCCSC(c2ccc(F)cc2)c2ccc(F)cc2)CC1
Ratio Ki (Rattus norvegicus): 3.39
Ratio Ki [2]: 1.13
Ki [4]: 315 nM

[O-][S+](CCN1CCN(CC(O)Cc2ccccc2)CC1)C(c1ccc(F)cc1)c1ccc(F)cc1 (stereo not given)
Ki [1]: 2.6 nM
Ki [3]: 12700 nM
Ki [4]: 41.6 nM

[O-][S+](CCNC1CCN(CC(O)Cc2ccccc2)CC1)C(c1ccc(F)cc1)c1ccc(F)cc1 (stereo not given)
Stabilty [5]: 100%
Stabilty [6]: 22%
Ki (D(3) dopamine receptor): 5500 nM
Ratio Ki (Rattus norvegicus): 6.53
Ratio Ki [2]: 3.82
Ki [4]: 351 nM
Ki (D(2) dopamine receptor): 6610 nM

Fc1ccc(CNC2CCN(CCSC(c3ccc(F)cc3)c3ccc(F)cc3)CC2)cc1
Ratio Ki (Rattus norvegicus): 4.79
Ratio Ki [2]: 0.74
Ki [4]: 41.4 nM

O=C(c1ccccc1F)N1CCC(NCCSC(c2ccc(F)cc2)c2ccc(F)cc2)CC1
Ki [1]: 46.1 nM
Ratio Ki (Rattus norvegicus): 7.61
Ratio Ki [2]: 0.08
Ki [3]: 351 nM
Ki [4]: 3.57 nM

Fc1ccc(C(SCCNC2CCN(Cc3cc4ccccc4o3)CC2)c2ccc(F)cc2)cc1
Ki [1]: 120 nM
Ratio Ki (Rattus norvegicus): 5.79
Ratio Ki [2]: 1.71
Ki [3]: 695 nM
Ki [4]: 205 nM

CN(CC[S+]([O-])C(c1ccc(F)cc1)c1ccc(F)cc1)C1CCN(C(=O)c2ccccc2F)CC1 (stereo not given)
Ki [1]: 7380 nM
Ratio Ki (Rattus norvegicus): 34
Ratio Ki [2]: 0.07
Ki [3]: 251000 nM
Ki [4]: 516 nM

NC(=O)C[S+]([O-])C(c1ccccc1)c1ccccc1 (racemic) [MODAFINIL]
Ki (D(3) dopamine receptor): 39000 nM
Ki (D(4) dopamine receptor): > 100000 nM
Ki (D(2) dopamine receptor): > 100000 nM

Fc1ccc(C(SCCNC2CCN(CCc3ccccc3)CC2)c2ccc(F)cc2)cc1
Ratio Ki (Rattus norvegicus): 4.57
Ratio Ki [2]: 1.83
Ki [4]: 57.7 nM

Fc1ccc(C(SCCN2CCC(NCc3ccccc3)CC2)c2ccc(F)cc2)cc1
Ratio Ki (Rattus norvegicus): 3.06
Ratio Ki [2]: 0.56
Ki [4]: 60.9 nM

Fc1ccc(CN2CCC(NCCSC(c3ccc(F)cc3)c3ccc(F)cc3)CC2)cc1
Stabilty [5]: 100%
Stabilty [6]: 70%
Ki (D(3) dopamine receptor): 911 nM
Ratio Ki (Rattus norvegicus): 10.9
Ratio Ki [2]: 0.52
Ki (D(4) dopamine receptor): 980 nM
Ki [4]: 13.3 nM
Ki (D(2) dopamine receptor): 2920 nM

Fc1ccc(C(SCCN2CCC(NCc3ccc(C(F)(F)F)cc3)CC2)c2ccc(F)cc2)cc1
Ki [4]: 162 nM

Fc1ccc(C(SCCNC2CCN(Cc3cc4ccccc4[nH]3)CC2)c2ccc(F)cc2)cc1
Ki [4]: 205 nM

CC(O)CN1[C@H](C)CN(CCSC(c2ccc(F)cc2)c2ccc(F)cc2)C[C@@H]1C (stereo not given in full)
Ki (D(3) dopamine receptor): 1470 nM
Ratio Ki (Rattus norvegicus): 641
Ratio Ki [2]: 0.243
Ki (D(2) dopamine receptor): 11900 nM

O=C(c1cc2ccccc2o1)N1CCC(NCCSC(c2ccc(F)cc2)c2ccc(F)cc2)CC1
Ki [4]: 304 nM

Fc1ccc(C(SCCNC2CCN(Cc3ccc(C(F)(F)F)cc3)CC2)c2ccc(F)cc2)cc1
Ki [4]: 186 nM

Fc1ccc(C(SCCNC2CCN(Cc3ccccc3)CC2)c2ccc(F)cc2)cc1
Ratio Ki (Rattus norvegicus): 12.4
Ratio Ki [2]: 0.12
Ki [4]: 3.81 nM

Fc1ccc(C(SCCNC2CCN(CC3CC3)CC2)c2ccc(F)cc2)cc1
Ratio Ki (Rattus norvegicus): 3.93
Ratio Ki [2]: 0.66
Ki [4]: 269 nM

Fc1ccc(C(SCCNC2CCN(Cc3ccc(Cl)cc3)CC2)c2ccc(F)cc2)cc1
Ratio Ki (Rattus norvegicus): 9.04
Ratio Ki [2]: 1.15
Ki [4]: 45.5 nM
